# According to ChEMBL document CHEMBL1143230, “5-Substituted 2-aminothiophenes as A1 adenosine receptor allosteric enhancers” (Bioorg Med Chem, 2008):
# Columns and labels:
# Details in all cases: CHO-K1
# [1] = target: T1, Adenosine receptor A1 (Homo sapiens) (UniProt P30542); assay: Activity at human adenosine A1 receptor expressed in CHOK1 cells assessed as agonist-receptor ternary complex remaining by […]; assay type: functional, cell-based
# T1 sequence (whole entry): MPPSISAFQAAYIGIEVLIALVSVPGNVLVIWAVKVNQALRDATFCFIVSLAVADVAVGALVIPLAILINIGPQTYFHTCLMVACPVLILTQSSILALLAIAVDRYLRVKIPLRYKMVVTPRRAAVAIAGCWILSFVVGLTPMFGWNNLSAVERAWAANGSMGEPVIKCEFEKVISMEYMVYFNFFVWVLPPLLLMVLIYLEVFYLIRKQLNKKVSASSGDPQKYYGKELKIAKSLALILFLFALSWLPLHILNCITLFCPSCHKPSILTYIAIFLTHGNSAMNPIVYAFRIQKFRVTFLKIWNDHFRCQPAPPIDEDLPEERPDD
# In short: (§1)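 Membranes from CHO-K1 cells stably expressing hA1AR, 10 ug protein. Phase 2: vehicle or enhancer for 30 min. Phase 3: 100 uM BW-1433 plus 25 uM GTPgammaS for 10 min. Score = % specific binding remaining. ED50 and maximal score from hyperbolic fit over 0.1–50 uM, N = 2–3.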
# [2] = target: T1, Adenosine receptor A1 (Homo sapiens); assay: Activity at human adenosine A1 receptor expressed in CHOK1 cells assessed as agonist-receptor ternary complex remaining by […] after 10 mins; assay type: functional, cell-based; design: concentration or dose not given beside the values; in short: as §1
# [3] = target: T1, Adenosine receptor A1 (Homo sapiens); assay: Displacement of [3H]CPX from human adenosine A1 receptor expressed in CHOK1 cells at 10 uM relative to control; assay type: cell-based
# In short: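 Membranes from CHO-K1 cells expressing human A1 receptor, resuspended at 400 ug/mL in HE buffer with 1 U/mL adenosine deaminase. Incubated with [3H]CPX (2 nM in the added buffer) and 10 uM enhancer (final) for 90 min at room temperature. Non-specific binding defined with 100 uM NECA. Filtration, scintillation counting, triplicate, expressed as % inhibition versus control binding.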
SMILES,ED50 [1] [µM],Activity [2] [%],inhibition [3] [%]
CCOC(=O)c1c(N)sc(-c2ccc([N+](=O)[O-])cc2)c1-c1cccc(C(F)(F)F)c1,> 10,10.3,71.4
CCOC(=O)c1c(N)sc(-c2ccc(OC)cc2)c1-c1cccc(C(F)(F)F)c1,> 10,17.5,81.5
CCOC(=O)c1c(N)sc(-c2ccc(C(F)(F)F)cc2)c1-c1cccc(C(F)(F)F)c1,> 10,14.8,48.5
CCOC(=O)c1c(N)sc(-c2ccccc2)c1-c1cccc(C(F)(F)F)c1,> 10,13.2,83.6
Nc1sc(Br)c(-c2cccc(C(F)(F)F)c2)c1C(=O)c1ccccc1,> 10,53.5,47.5
CCOC(=O)c1c(N)sc(-c2ccc(C(C)=O)cc2)c1-c1cccc(C(F)(F)F)c1,> 10,28.5,64.6
Nc1scc(-c2cccc(C(F)(F)F)c2)c1C(=O)c1ccccc1,15.8,76.8,61.1
CCOC(=O)c1c(N)sc(-c2ccc(Cl)cc2)c1-c1cccc(C(F)(F)F)c1,6.6,57,58.4
CCOC(=O)c1c(N)sc(-c2cccc(C(C)=O)c2)c1-c1cccc(C(F)(F)F)c1,> 10,14.4,68.9
CCOC(=O)c1c(N)sc(-c2ccc(-c3ccncc3)cc2)c1-c1cccc(C(F)(F)F)c1,> 10,0,91
CCOC(=O)c1c(-c2cccc(C(F)(F)F)c2)csc1N,9.4,7.8,93

# Now from value to compound:
ED50 [1] [µM],Activity [2] [%],inhibition [3] [%],SMILES
2.3,18.1,82.4,Nc1sc(-c2ccccc2)c(-c2cccc(C(F)(F)F)c2)c1C(=O)c1ccccc1
> 10,4.8,25.6,CC(=O)c1ccc(-c2sc(N)c(C(=O)c3ccccc3)c2-c2cccc(C(F)(F)F)c2)cc1
> 10,23.7,34.8,Nc1sc(-c2ccc([N+](=O)[O-])cc2)c(-c2cccc(C(F)(F)F)c2)c1C(=O)c1ccccc1
> 10,22.5,59.1,Nc1sc(-c2ccc(Cl)cc2)c(-c2cccc(C(F)(F)F)c2)c1C(=O)c1ccccc1
> 10,22.2,87.1,Nc1sc(Cl)c(-c2cccc(C(F)(F)F)c2)c1C(=O)c1ccccc1
> 10,7.4,65.2,COc1ccc(-c2sc(N)c(C(=O)c3ccccc3)c2-c2cccc(C(F)(F)F)c2)cc1
> 10,18.5,33.1,CC(=O)c1cccc(-c2sc(N)c(C(=O)c3ccccc3)c2-c2cccc(C(F)(F)F)c2)c1
